Experimental data taken from ChEMBL document CHEMBL4130520 (ACS Med Chem Lett, 2017).
≈ marks a conversion by molar mass, not a printed value.

test system: Mycobacterium tuberculosis; assay: Antitubercular activity against Mycobacterium tuberculosis H37Rv after 4 days by MABA method; format: functional; settings: 96 h
Method in brief: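 Aerobic culture of H37Rv in microplate Alamar blue assay. MIC90 taken as the minimum concentration giving 90% growth inhibition. Each value is the mean of at least two independent determinations. Most compounds were tested as RS,SR diastereomer mixtures; a few were tested only as the pure R,S enantiomer.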

| Compound | MIC90 |
| --- | --- |
| COc1nc2ccc(Cl)cc2cc1C(c1ccccc1)C(O)(CCN(C)C)c1cccc2ccccc12 (stereo not given) | 0.71 µg/mL (≈ 1.39 µM) |
| COc1cccc(C(c2cc3cc(C#N)ccc3nc2OC)C(O)(CCN(C)C)c2cccc(F)c2)c1F (stereo not given) | 0.18 µg/mL (≈ 0.348 µM) |
| COc1cccc(C(c2cc3cc(N4CC5(COC5)C4)ccc3nc2OC)C(O)(CCN(C)C)c2cccc(OC(F)(F)F)c2)c1OC (stereo not given) | 0.75 µg/mL (≈ 1.12 µM) |
| COc1cccc([C@H](c2cc3cc(N(C)S(=O)(=O)N(C)C)ccc3nc2OC)[C@@](O)(CCN(C)C)c2cccc(F)c2)c1OC | 1.13 µg/mL (≈ 1.76 µM) |
| COc1nc2ccc(Br)cc2cc1C(c1cccc(F)c1)C(O)(CCN(C)C)c1cccc(OC(F)(F)F)c1 (stereo not given) | 0.25 µg/mL (≈ 0.412 µM) |
| COc1nc2ccc(N3CC4(COC4)C3)cc2cc1[C@@H](c1ccccc1)[C@@](O)(CCN(C)C)c1cccc2ccccc12 | 0.71 µg/mL (≈ 1.24 µM) |
| COc1cccc([C@@H](c2cc3cc(N4CC[S+]([O-])CC4)ccc3nc2OC)[C@@](O)(CCN(C)C)c2cccc(F)c2)c1F | > 5 µg/mL |
| CCc1ccc2nc(OC)c(C(c3ccccc3)C(O)(CCN(C)C)c3cccc4ccccc34)cc2c1 (stereo not given) | 0.23 µg/mL (≈ 0.456 µM) |
| COc1cccc([C@@H](c2cc3cc(N4CC5(COC5)C4)ccc3nc2OC)[C@@](O)(CCN(C)C)c2cccc(C)c2)c1F | 1.1 µg/mL (≈ 1.88 µM) |
| CC#Cc1ccc2nc(OC)c(C(c3ccccc3)C(O)(CCN(C)C)c3cccc4ccccc34)cc2c1 (stereo not given) | 6.1 µg/mL (≈ 11.9 µM) |
| COc1nc2ccccc2cc1C(c1ccccc1)C(O)(CCN(C)C)c1cccc2ccccc12 (stereo not given) | 1.9 µg/mL (≈ 3.99 µM) |
| COc1nc2ccc(C3CC3)cc2cc1C(c1ccccc1)C(O)(CCN(C)C)c1cccc2ccccc12 (stereo not given) | 0.13 µg/mL (≈ 0.252 µM) |
| COc1cccc(C(c2cc3cc(Br)ccc3nc2OC)C(O)(CCN(C)C)c2cccc(OC)c2OC)c1OC (stereo not given) | 0.2 µg/mL (≈ 0.32 µM) |
| COc1cccc([C@@H](c2cc3cc(N4CCSCC4)ccc3nc2OC)[C@@](O)(CCN(C)C)c2cccc(F)c2)c1F | 0.19 µg/mL (≈ 0.32 µM) |
| COc1cccc([C@@H](c2cc3cc(N4CC5(COC5)C4)ccc3nc2OC)[C@@](O)(CCN(C)C)c2cccc(Cl)c2)c1F | 0.31 µg/mL (≈ 0.511 µM) |
| COc1cccc([C@](O)(CCN(C)C)[C@H](c2cc3cc(N4CC5(COC5)C4)ccc3nc2OC)c2cccc(OC)c2F)c1 | 0.87 µg/mL (≈ 1.45 µM) |
| COc1cccc([C@H](c2cc3cc(N4CCSCC4)ccc3nc2OC)[C@@](O)(CCN(C)C)c2cccc(F)c2)c1OC | 0.28 µg/mL (≈ 0.462 µM) |
| COc1cccc([C@H](c2cc3cc(N4CC[S+]([O-])CC4)ccc3nc2OC)[C@@](O)(CCN(C)C)c2cccc(F)c2)c1OC | 4.8 µg/mL (≈ 7.72 µM) |
| COc1nc2ccc(N3CCOCC3)cc2cc1C(c1cccc(F)c1)C(O)(CCN(C)C)c1cccc(OC(F)(F)F)c1 (stereo not given) | 0.85 µg/mL (≈ 1.39 µM) |
| C#Cc1ccc2nc(OC)c(C(c3ccccc3)C(O)(CCN(C)C)c3cccc(F)c3)cc2c1 (stereo not given) | 0.36 µg/mL (≈ 0.768 µM) |
| COc1cccc(C(c2cc3cc(OC(F)(F)F)ccc3nc2OC)C(O)(CCN(C)C)c2cccc(OC(F)(F)F)c2)c1F (stereo not given) | 1.1 µg/mL (≈ 1.71 µM) |
| COc1cccc(C(O)(CCN(C)C)C(c2cc3cc(Br)ccc3nc2OC)c2cccc(OC)c2F)c1 (stereo not given) | 0.1 µg/mL (≈ 0.171 µM) |
| COc1cccc(C(c2cc3cc(C#N)ccc3nc2OC)C(O)(CCN(C)C)c2cccc(F)c2)c1OC (stereo not given) | 0.17 µg/mL (≈ 0.321 µM) |

| Compound | MIC90 |
| --- | --- |
| COc1cccc(C(c2cc3cc(C#N)ccc3nc2OC)C(O)(CCN(C)C)c2cccc(OC(F)(F)F)c2)c1F (stereo not given) | 0.26 µg/mL (≈ 0.446 µM) |
| COc1nc2ccc(CN(C)C)cc2cc1C(c1ccccc1)C(O)(CCN(C)C)c1cccc2ccccc12 (stereo not given) | 3.7 µg/mL (≈ 6.93 µM) |
| COc1cccc(C(c2cc3cc(N4CCOCC4)ccc3nc2OC)C(O)(CCN(C)C)c2cccc(OC)c2OC)c1OC (stereo not given) | 2.5 µg/mL (≈ 3.96 µM) |
| COc1cccc(C(c2cc3cc(C#N)ccc3nc2OC)C(O)(CCN(C)C)c2cccc(C)c2)c1F (stereo not given) | 0.09 µg/mL (≈ 0.175 µM) |
| COc1cccc(C(c2cc3cc(C#N)ccc3nc2OC)C(O)(CCN(C)C)c2cccc(OC(F)(F)F)c2)c1OC (stereo not given) | 0.21 µg/mL (≈ 0.353 µM) |
| COc1cccc(C(c2cc3cc(Br)ccc3nc2OC)C(O)(CCN(C)C)c2cccc(F)c2)c1F (stereo not given) | 0.1 µg/mL (≈ 0.175 µM) |
| COc1nc2ccc(N)cc2cc1C(c1ccccc1)C(O)(CCN(C)C)c1cccc2ccccc12 (stereo not given) | 1.9 µg/mL (≈ 3.86 µM) |
| COc1nc2ccc(N(C)S(=O)(=O)N(C)C)cc2cc1[C@@H](c1ccccc1)[C@@](O)(CCN(C)C)c1cccc(F)c1 | 5 µg/mL (≈ 8.61 µM) |
| COc1cccc(C(c2cc3cc(N4CCCCC4)ccc3nc2OC)C(O)(CCN(C)C)c2cccc(OC(F)(F)F)c2)c1F (stereo not given) | 2.3 µg/mL (≈ 3.58 µM) |
| COc1nc2ccc(OC(F)(F)F)cc2cc1C(c1ccccc1)C(O)(CCN(C)C)c1cccc2ccccc12 (stereo not given) | 0.24 µg/mL (≈ 0.428 µM) |
| COc1cccc(C(c2cc3cc(N4CC5(COC5)C4)ccc3nc2OC)C(O)(CCN(C)C)c2cccc(OC(F)(F)F)c2)c1F (stereo not given) | 0.77 µg/mL (≈ 1.17 µM) |
| COc1nc2ccc(Br)cc2cc1C(c1ccccc1)C(O)(CCN(C)C)c1cccc(F)c1 (stereo not given) | 0.23 µg/mL (≈ 0.439 µM) |
| COc1nc2ccc(C)cc2cc1C(c1ccccc1)C(O)(CCN(C)C)c1cccc2ccccc12 (stereo not given) | 1.74 µg/mL (≈ 3.55 µM) |
| COc1cccc([C@@H](c2cc3cc(N4CCS(=O)(=O)CC4)ccc3nc2OC)[C@@](O)(CCN(C)C)c2cccc(F)c2)c1F | > 5 µg/mL |
| COc1cccc([C@@H](c2cc3cc(S(C)(=O)=O)ccc3nc2OC)[C@@](O)(CCN(C)C)c2cccc(F)c2)c1F | 2.3 µg/mL (≈ 4.03 µM) |
| COc1nc2ccc(/C=N/O)cc2cc1C(c1ccccc1)C(O)(CCN(C)C)c1cccc2ccccc12 (stereo not given) | 6 µg/mL (≈ 11.5 µM) |
| COc1nc2ccc(F)cc2cc1C(c1ccccc1)C(O)(CCN(C)C)c1cccc2ccccc12 (stereo not given) | 0.94 µg/mL (≈ 1.9 µM) |
| COc1cccc(C(c2cc3cc(Br)ccc3nc2OC)C(O)(CCN(C)C)c2cccc(F)c2)c1OC (stereo not given) | 0.04 µg/mL (≈ 0.0686 µM) |
| COc1cccc(C(c2cc3cc(N4CCOCC4)ccc3nc2OC)C(O)(CCN(C)C)c2cccc(OC(F)(F)F)c2)c1OC (stereo not given) | 0.68 µg/mL (≈ 1.04 µM) |
| C=Cc1ccc2nc(OC)c(C(c3ccccc3)C(O)(CCN(C)C)c3cccc4ccccc34)cc2c1 (stereo not given) | 1.9 µg/mL (≈ 3.78 µM) |
| COc1nc2ccc(NC3CCCC3)cc2cc1C(c1ccccc1)C(O)(CCN(C)C)c1cccc2ccccc12 (stereo not given) | 1.7 µg/mL (≈ 3.04 µM) |
| COc1nc2ccc(C#N)cc2cc1C(c1cccc(F)c1)C(O)(CCN(C)C)c1cccc(OC(F)(F)F)c1 (stereo not given) | 0.47 µg/mL (≈ 0.849 µM) |
| COc1cccc(C(c2cc3cc(C#N)ccc3nc2OC)C(O)(CCN(C)C)c2cccc(Cl)c2)c1F (stereo not given) | 0.13 µg/mL (≈ 0.243 µM) |

| Compound | MIC90 |
| --- | --- |
| COc1nc2ccc(C#N)cc2cc1C(c1ccccc1)C(O)(CCN(C)C)c1cccc(F)c1 (stereo not given) | 0.69 µg/mL (≈ 1.47 µM) |
| C#Cc1ccc2nc(OC)c(C(c3ccccc3)C(O)(CCN(C)C)c3cccc4ccccc34)cc2c1 (stereo not given) | 0.48 µg/mL (≈ 0.959 µM) |
| COc1cccc(C(c2cc3cc(F)ccc3nc2OC)C(O)(CCN(C)C)c2cccc(OC(F)(F)F)c2)c1F (stereo not given) | 0.21 µg/mL (≈ 0.364 µM) |
| COc1nc2ccc(I)cc2cc1C(c1ccccc1)C(O)(CCN(C)C)c1cccc2ccccc12 (stereo not given) | 0.2 µg/mL (≈ 0.332 µM) |
| COc1cccc(C(O)(CCN(C)C)C(c2cc3cc(C#N)ccc3nc2OC)c2cccc(OC)c2F)c1 (stereo not given) | 0.09 µg/mL (≈ 0.17 µM) |
| COc1cccc(C(c2cc3cc(N4CC5(COC5)C4)ccc3nc2OC)C(O)(CCN(C)C)c2cccc(F)c2)c1OC (stereo not given) | 0.66 µg/mL (≈ 1.1 µM) |
| COc1cccc(C(c2cc3cc(C#N)ccc3nc2OC)C(O)(CCN(C)C)c2cccc(OC)c2OC)c1OC (stereo not given) | 0.34 µg/mL (≈ 0.595 µM) |
| COc1nc2ccc(Cl)cc2cc1C(c1cccc(F)c1)C(O)(CCN(C)C)c1cccc(OC(F)(F)F)c1 (stereo not given) | 0.09 µg/mL (≈ 0.16 µM) |
| COc1cccc(C(c2cc3cc(Br)ccc3nc2OC)C(O)(CCN(C)C)c2cccc(OC(F)(F)F)c2)c1OC (stereo not given) | 0.09 µg/mL (≈ 0.139 µM) |
| COc1cccc([C@@H](c2cc3cc(SC)ccc3nc2OC)[C@@](O)(CCN(C)C)c2cccc(F)c2)c1F | 0.13 µg/mL (≈ 0.241 µM) |
| COc1nc2ccc(NC3CCC3)cc2cc1[C@@H](c1ccccc1)[C@@](O)(CCN(C)C)c1cccc2ccccc12 | 0.48 µg/mL (≈ 0.88 µM) |
| COc1nc2ccc(N(C)S(=O)(=O)c3ccccc3)cc2cc1[C@@H](c1ccccc1)[C@@](O)(CCN(C)C)c1cccc(F)c1 | 4.1 µg/mL (≈ 6.68 µM) |
| COc1cccc(C(c2cc3cc(N4CCNCC4)ccc3nc2OC)C(O)(CCN(C)C)c2cccc(OC(F)(F)F)c2)c1F (stereo not given) | 0.66 µg/mL (≈ 1.03 µM) |
| COc1cccc(C(c2cc3cc(N4CCOCC4)ccc3nc2OC)C(O)(CCN(C)C)c2cccc(OC(F)(F)F)c2)c1F (stereo not given) | 0.14 µg/mL (≈ 0.218 µM) |
| CO/N=C/c1ccc2nc(OC)c([C@@H](c3ccccc3)[C@](O)(CCN(C)C)c3cccc4ccccc34)cc2c1 | 0.21 µg/mL (≈ 0.394 µM) |
| COc1cccc(C(c2cc3cc(Br)ccc3nc2OC)C(O)(CCN(C)C)c2cccc(Cl)c2)c1F (stereo not given) | 0.07 µg/mL (≈ 0.119 µM) |
| COc1nc2ccc(C(F)(F)F)cc2cc1C(c1ccccc1)C(O)(CCN(C)C)c1cccc2ccccc12 (stereo not given) | 0.38 µg/mL (≈ 0.698 µM) |
| COc1cccc(C(c2cc3cc(Br)ccc3nc2OC)C(O)(CCN(C)C)c2cccc(OC(F)(F)F)c2)c1F (stereo not given) | 0.09 µg/mL (≈ 0.141 µM) |
| COc1cccc([C@H](c2cc3cc(N4CCS(=O)(=O)CC4)ccc3nc2OC)[C@@](O)(CCN(C)C)c2cccc(F)c2)c1OC | > 5 µg/mL |
| COc1cccc(C(c2cc3cc(Cl)ccc3nc2OC)C(O)(CCN(C)C)c2cccc(OC)c2OC)c1OC (stereo not given) | 0.25 µg/mL (≈ 0.43 µM) |
| COc1cccc(C(c2cc3cc(Br)ccc3nc2OC)C(O)(CCN(C)C)c2cccc(C)c2)c1F (stereo not given) | 0.04 µg/mL (≈ 0.0705 µM) |
| COc1cccc(C(c2cc3cc(N4CC5(COC5)C4)ccc3nc2OC)[C@@](O)(CCN(C)C)c2cccc(F)c2)c1F (single isomer, unassigned) | 0.51 µg/mL (≈ 0.865 µM) |
| COc1nc2ccc(Br)cc2cc1[C@@H](c1ccccc1)[C@@](O)(CCN(C)C)c1cccc2ccccc12 [BEDAQUILINE] | 0.09 µg/mL (≈ 0.162 µM) |

target: Voltage-gated inwardly rectifying potassium channel KCNH2 (Homo sapiens, UniProt Q12809); assay: Inhibition of human ERG; settings: not given
Sequence (Q12809 whole entry): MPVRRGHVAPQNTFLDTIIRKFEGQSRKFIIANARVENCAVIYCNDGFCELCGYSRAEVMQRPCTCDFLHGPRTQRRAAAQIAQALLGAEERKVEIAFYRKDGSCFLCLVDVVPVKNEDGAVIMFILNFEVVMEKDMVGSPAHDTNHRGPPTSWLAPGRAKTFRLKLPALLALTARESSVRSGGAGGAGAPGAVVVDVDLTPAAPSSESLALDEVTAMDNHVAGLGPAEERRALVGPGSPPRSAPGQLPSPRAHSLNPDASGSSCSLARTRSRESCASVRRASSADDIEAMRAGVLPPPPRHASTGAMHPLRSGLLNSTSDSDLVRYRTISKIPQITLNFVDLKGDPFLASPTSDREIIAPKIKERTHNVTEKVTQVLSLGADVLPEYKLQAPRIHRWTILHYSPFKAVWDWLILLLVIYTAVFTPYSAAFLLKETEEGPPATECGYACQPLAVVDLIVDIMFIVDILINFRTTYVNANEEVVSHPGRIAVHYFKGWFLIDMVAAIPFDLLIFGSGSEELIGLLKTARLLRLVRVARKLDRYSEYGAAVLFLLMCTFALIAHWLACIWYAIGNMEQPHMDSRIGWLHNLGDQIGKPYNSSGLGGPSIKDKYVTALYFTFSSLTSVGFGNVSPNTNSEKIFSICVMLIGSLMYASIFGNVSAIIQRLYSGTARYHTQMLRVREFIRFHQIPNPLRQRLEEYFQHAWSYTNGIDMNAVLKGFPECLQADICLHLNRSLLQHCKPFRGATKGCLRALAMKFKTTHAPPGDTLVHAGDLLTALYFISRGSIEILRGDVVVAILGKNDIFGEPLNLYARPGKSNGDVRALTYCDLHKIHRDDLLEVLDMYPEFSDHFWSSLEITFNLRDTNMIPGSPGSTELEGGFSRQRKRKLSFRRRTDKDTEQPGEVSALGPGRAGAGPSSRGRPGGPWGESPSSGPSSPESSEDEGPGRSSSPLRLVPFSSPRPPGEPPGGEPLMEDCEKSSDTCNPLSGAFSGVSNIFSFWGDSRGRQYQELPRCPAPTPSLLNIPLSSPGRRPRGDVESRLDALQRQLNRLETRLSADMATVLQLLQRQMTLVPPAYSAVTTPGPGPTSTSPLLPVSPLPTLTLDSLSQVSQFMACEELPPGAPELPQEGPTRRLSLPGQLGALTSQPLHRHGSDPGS

| Compound | IC50 |
| --- | --- |
| COc1nc2ccc(Cl)cc2cc1C(c1ccccc1)C(O)(CCN(C)C)c1cccc2ccccc12 (stereo not given) | 6.9 µM |
| CC#Cc1ccc2nc(OC)c(C(c3ccccc3)C(O)(CCN(C)C)c3cccc4ccccc34)cc2c1 (stereo not given) | 7.9 µM |
| COc1nc2ccccc2cc1C(c1ccccc1)C(O)(CCN(C)C)c1cccc2ccccc12 (stereo not given) | 1.6 µM |
| COc1nc2ccc(CN(C)C)cc2cc1C(c1ccccc1)C(O)(CCN(C)C)c1cccc2ccccc12 (stereo not given) | 4.8 µM |
| COc1nc2ccc(/C=N/O)cc2cc1C(c1ccccc1)C(O)(CCN(C)C)c1cccc2ccccc12 (stereo not given) | 3.5 µM |
| CO/N=C/c1ccc2nc(OC)c([C@@H](c3ccccc3)[C@](O)(CCN(C)C)c3cccc4ccccc34)cc2c1 | 2.2 µM |
